ChEMBL document CHEMBL2417369, “Synthesis and evaluation of heteroaryl substituted diazaspirocycles as scaffolds to probe the ATP-binding site of protein kinases” (Bioorg Med Chem, 2013)

Columns and labels:
[1] = test system: Fibroblast growth factor receptor 2 (Homo sapiens), P21802 [N549H]; experiment: Inhibition of FGFR2 N549H mutant (unknown origin) at 30 uM by microfluidic mobility shift assay relative to control
Summary of the method: (§1)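 Single-point screen at 30 µM test compound across a 24-kinase panel in a microfluidic assay format. ATP was set near each enzyme's Km,[ATP]. […] The pan-AGC inhibitor H-89 served as an internal control on every assay plate.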

[2] = biological target: Tyrosine-protein kinase Fer (Homo sapiens) (UniProt P16591); experiment: Inhibition of FER (unknown origin) at 30 uM by microfluidic mobility shift assay relative to control; summary of the method: as §1
[3] = biological target: Receptor-type tyrosine-protein kinase FLT3 (Homo sapiens) (UniProt P36888); experiment: Inhibition of FLT3 (unknown origin) at 30 uM by microfluidic mobility shift assay relative to control; summary of the method: as §1
[4] = biological target: Tyrosine-protein kinase SYK (Homo sapiens) (UniProt P43405); experiment: Inhibition of SYK (unknown origin) at 30 uM by microfluidic mobility shift assay relative to control
Summary of the method: (§2)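 Single-point screen against a 24-kinase panel in a commercial microfluidic assay format. Compounds were tested at 30 µM, with ATP at approximately the Km,[ATP] of each enzyme. H-89 was included on each assay plate as an internal control.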

[5] = biological target: Insulin-like growth factor 1 receptor (Homo sapiens) (UniProt P08069); experiment: Inhibition of IGF1R (unknown origin) at 30 uM by microfluidic mobility shift assay relative to control; summary of the method: as §1
[6] = biological target: Mitogen-activated protein kinase 11 (Homo sapiens) (UniProt Q15759); experiment: Inhibition of p38beta-2 (unknown origin) at 30 uM by microfluidic mobility shift assay relative to control; summary of the method: as §2
Homo sapiens [7] = species: Homo sapiens; experiment: Inhibition of PKGbeta (unknown origin) at 30 uM by microfluidic mobility shift assay relative to control; summary of the method: as §2
Homo sapiens [8] = species: Homo sapiens; experiment: Inhibition of DYRK1 (unknown origin) at 30 uM by microfluidic mobility shift assay relative to control; summary of the method: as §1
[9] = biological target: Protein kinase C beta type (Homo sapiens) (UniProt P05771); experiment: Inhibition of PKCbeta-1 (unknown origin) at 30 uM by microfluidic mobility shift assay relative to control; summary of the method: as §1
[10] = biological target: T1, Serine/threonine-protein kinase Sgk1 (Homo sapiens) (UniProt O00141); experiment: Inhibition of SGK1 (unknown origin) at 30 uM by microfluidic mobility shift assay relative to control; summary of the method: as §2
T1 sequence (whole entry): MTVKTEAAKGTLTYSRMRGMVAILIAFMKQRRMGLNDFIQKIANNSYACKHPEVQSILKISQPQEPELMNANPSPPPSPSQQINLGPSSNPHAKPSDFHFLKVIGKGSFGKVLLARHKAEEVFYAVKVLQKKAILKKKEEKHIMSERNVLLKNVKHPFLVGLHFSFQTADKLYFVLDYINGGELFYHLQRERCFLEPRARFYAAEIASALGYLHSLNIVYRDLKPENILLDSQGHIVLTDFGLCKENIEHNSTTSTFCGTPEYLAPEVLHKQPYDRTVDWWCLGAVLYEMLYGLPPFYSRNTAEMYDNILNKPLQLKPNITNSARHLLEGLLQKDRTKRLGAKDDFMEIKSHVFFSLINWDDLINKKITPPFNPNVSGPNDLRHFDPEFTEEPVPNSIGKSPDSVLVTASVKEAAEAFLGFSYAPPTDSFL

[11] = biological target: T2, Testis-specific serine/threonine-protein kinase 2 (Homo sapiens) (UniProt Q96PF2); experiment: Inhibition of TSSK2 (unknown origin) at 30 uM by microfluidic mobility shift assay relative to control; summary of the method: as §2
T2 sequence (whole entry): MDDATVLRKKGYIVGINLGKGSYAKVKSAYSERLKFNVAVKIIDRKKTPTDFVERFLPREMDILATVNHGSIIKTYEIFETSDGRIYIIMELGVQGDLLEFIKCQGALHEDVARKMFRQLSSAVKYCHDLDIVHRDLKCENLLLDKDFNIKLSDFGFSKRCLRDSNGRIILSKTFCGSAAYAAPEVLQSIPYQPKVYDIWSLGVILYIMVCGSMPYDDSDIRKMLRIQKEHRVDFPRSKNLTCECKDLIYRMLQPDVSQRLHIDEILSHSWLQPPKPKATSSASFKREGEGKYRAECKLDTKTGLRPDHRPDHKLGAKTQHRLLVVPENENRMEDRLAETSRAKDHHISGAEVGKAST

Homo sapiens [12] = species: Homo sapiens; experiment: Inhibition of PKGalpha (unknown origin) at 30 uM by microfluidic mobility shift assay relative to control; summary of the method: as §2
[13] = biological target: Aurora kinase B (Homo sapiens) (UniProt Q96GD4); experiment: Inhibition of AURB (unknown origin) at 30 uM by microfluidic mobility shift assay relative to control; summary of the method: as §1
Homo sapiens [14] = species: Homo sapiens; experiment: Inhibition of DCAMK (unknown origin) at 30 uM by microfluidic mobility shift assay relative to control; summary of the method: as §1
[15] = biological target: Protein kinase C beta type (Homo sapiens) (UniProt P05771); experiment: Inhibition of PKCbeta-2 (unknown origin) at 30 uM by microfluidic mobility shift assay relative to control; summary of the method: as §1
[16] = biological target: Fibroblast growth factor receptor 2 (Homo sapiens) (UniProt P21802); experiment: Inhibition of FGFR2 (unknown origin) at 30 uM by microfluidic mobility shift assay relative to control; summary of the method: as §1
[17] = biological target: T3, Serine/threonine-protein kinase Sgk2 (Homo sapiens) (UniProt Q9HBY8); experiment: Inhibition of SGK2 (unknown origin) at 30 uM by microfluidic mobility shift assay relative to control; summary of the method: as §2
T3 sequence (whole entry): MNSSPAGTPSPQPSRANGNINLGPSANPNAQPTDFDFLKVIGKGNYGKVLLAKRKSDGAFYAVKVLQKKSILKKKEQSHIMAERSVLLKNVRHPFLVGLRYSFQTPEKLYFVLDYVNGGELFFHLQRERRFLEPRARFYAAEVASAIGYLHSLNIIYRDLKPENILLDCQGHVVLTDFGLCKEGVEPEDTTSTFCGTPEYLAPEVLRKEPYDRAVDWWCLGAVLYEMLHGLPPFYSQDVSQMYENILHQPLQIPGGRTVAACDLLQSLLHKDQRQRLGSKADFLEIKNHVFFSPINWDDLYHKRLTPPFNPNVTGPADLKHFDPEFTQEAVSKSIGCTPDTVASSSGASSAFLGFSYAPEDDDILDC

[18] = biological target: Serine/threonine-protein kinase pim-2 (Homo sapiens) (UniProt Q9P1W9); experiment: Inhibition of PIM2 (unknown origin) at 30 uM by microfluidic mobility shift assay relative to control; summary of the method: as §1
[19] = test system: Tyrosine-protein kinase ABL1 (Homo sapiens), P00519 [H396P]; experiment: Inhibition of ABL H396P mutant (unknown origin) at 30 uM by microfluidic mobility shift assay relative to control; type: protein assay; summary of the method: as §1
[20] = biological target: Serine/threonine-protein kinase MARK1 (Homo sapiens) (UniProt Q9P0L2); experiment: Inhibition of MARK1 (unknown origin) at 30 uM by microfluidic mobility shift assay relative to control; summary of the method: as §1
[21] = biological target: Rho-associated protein kinase 2 (Homo sapiens) (UniProt O75116); experiment: Inhibition of ROCK2 (unknown origin) at 30 uM by microfluidic mobility shift assay relative to control; summary of the method: as §2
[22] = biological target: Platelet-derived growth factor receptor (Homo sapiens) (UniProt P09619+P16234); experiment: Inhibition of PDGFR (unknown origin) at 30 uM by microfluidic mobility shift assay relative to control; type: protein-complex assay; summary of the method: as §1

Protein kinase C beta type (Homo sapiens), sequence (P05771 2-671 limits assumed): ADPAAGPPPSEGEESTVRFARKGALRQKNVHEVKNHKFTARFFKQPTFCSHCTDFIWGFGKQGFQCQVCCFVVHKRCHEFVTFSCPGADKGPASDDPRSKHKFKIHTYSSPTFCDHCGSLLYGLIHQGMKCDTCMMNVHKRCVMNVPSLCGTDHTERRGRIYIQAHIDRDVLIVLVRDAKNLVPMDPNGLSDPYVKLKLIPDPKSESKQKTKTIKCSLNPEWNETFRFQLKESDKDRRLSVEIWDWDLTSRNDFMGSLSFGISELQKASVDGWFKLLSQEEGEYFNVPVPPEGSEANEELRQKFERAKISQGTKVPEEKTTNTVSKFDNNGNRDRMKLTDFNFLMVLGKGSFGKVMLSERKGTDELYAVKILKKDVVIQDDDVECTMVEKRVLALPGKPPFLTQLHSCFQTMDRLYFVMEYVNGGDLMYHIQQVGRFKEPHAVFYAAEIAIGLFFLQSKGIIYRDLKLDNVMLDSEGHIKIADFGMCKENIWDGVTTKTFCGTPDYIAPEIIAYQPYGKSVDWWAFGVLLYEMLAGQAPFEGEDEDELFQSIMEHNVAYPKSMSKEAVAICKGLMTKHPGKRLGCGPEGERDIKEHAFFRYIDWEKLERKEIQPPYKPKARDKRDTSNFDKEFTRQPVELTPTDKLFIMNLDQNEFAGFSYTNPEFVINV
Aurora kinase B (Homo sapiens), sequence (Q96GD4 whole entry): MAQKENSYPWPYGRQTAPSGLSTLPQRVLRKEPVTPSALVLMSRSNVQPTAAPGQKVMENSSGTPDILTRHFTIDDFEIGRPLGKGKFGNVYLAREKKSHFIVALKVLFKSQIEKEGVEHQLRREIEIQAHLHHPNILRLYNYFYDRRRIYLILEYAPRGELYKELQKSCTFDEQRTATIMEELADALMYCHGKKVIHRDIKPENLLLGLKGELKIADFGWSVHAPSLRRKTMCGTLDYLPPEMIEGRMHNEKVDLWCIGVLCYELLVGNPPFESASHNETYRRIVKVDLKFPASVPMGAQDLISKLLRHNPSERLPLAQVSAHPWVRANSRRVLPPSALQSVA
Fibroblast growth factor receptor 2 (Homo sapiens), sequence (P21802 22-821 limits assumed): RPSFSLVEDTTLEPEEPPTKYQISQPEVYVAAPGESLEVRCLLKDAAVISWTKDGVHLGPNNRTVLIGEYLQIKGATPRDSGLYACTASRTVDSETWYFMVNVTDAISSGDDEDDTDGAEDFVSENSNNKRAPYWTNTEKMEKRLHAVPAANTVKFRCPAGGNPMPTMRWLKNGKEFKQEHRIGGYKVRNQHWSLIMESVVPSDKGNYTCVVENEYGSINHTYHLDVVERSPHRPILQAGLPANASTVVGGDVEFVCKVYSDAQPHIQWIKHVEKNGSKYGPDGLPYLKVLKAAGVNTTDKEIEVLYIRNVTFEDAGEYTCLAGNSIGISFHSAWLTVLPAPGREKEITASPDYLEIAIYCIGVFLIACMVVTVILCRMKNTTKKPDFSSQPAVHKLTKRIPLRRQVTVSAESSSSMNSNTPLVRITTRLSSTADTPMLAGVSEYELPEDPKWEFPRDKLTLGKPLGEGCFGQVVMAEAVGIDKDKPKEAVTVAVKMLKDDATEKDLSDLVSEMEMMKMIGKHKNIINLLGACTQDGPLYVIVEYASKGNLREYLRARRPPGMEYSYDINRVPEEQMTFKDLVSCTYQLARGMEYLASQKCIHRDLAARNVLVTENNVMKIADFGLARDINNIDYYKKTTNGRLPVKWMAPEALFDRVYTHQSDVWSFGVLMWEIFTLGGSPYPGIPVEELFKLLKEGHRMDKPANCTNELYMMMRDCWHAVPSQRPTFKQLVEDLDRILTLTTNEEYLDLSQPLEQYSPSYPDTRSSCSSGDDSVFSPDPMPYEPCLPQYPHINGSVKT
Insulin-like growth factor 1 receptor (Homo sapiens), sequence (P08069 31-736 limits assumed): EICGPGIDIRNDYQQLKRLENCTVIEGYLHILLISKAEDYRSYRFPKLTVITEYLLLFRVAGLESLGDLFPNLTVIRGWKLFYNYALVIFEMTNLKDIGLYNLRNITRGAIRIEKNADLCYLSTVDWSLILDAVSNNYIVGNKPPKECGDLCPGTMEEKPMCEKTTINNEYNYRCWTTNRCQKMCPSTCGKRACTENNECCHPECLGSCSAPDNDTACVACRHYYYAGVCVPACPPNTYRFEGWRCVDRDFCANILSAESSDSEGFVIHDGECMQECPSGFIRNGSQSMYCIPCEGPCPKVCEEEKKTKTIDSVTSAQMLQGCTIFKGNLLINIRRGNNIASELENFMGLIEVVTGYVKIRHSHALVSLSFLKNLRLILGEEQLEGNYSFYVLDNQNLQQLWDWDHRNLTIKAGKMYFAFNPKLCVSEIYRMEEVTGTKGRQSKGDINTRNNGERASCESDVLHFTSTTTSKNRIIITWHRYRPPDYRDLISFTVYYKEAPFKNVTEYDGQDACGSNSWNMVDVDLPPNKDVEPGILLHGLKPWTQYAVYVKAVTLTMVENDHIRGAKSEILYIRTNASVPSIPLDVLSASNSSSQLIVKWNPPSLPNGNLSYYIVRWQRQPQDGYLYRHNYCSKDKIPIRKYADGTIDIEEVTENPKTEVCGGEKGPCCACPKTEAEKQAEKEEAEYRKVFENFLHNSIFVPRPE
Insulin-like growth factor 1 receptor (Homo sapiens), sequence (P08069 741-1367 limits assumed): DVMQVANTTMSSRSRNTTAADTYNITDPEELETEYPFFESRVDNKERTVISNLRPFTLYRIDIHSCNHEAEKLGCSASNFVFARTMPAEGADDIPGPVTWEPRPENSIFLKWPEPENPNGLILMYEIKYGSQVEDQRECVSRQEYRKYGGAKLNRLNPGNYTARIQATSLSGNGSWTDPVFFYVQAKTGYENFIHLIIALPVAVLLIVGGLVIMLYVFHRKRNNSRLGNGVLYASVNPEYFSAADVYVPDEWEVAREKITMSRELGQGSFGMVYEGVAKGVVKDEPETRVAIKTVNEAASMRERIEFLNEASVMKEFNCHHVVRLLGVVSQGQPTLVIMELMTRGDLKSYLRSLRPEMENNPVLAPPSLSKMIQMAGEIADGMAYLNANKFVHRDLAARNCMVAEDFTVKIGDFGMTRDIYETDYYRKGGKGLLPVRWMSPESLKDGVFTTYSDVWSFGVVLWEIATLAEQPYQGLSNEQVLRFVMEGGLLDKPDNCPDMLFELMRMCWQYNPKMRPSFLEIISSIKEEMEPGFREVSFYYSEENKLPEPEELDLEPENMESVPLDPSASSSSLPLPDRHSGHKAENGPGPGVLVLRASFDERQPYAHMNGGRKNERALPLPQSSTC
Serine/threonine-protein kinase MARK1 (Homo sapiens), sequence (Q9P0L2 whole entry, looked up): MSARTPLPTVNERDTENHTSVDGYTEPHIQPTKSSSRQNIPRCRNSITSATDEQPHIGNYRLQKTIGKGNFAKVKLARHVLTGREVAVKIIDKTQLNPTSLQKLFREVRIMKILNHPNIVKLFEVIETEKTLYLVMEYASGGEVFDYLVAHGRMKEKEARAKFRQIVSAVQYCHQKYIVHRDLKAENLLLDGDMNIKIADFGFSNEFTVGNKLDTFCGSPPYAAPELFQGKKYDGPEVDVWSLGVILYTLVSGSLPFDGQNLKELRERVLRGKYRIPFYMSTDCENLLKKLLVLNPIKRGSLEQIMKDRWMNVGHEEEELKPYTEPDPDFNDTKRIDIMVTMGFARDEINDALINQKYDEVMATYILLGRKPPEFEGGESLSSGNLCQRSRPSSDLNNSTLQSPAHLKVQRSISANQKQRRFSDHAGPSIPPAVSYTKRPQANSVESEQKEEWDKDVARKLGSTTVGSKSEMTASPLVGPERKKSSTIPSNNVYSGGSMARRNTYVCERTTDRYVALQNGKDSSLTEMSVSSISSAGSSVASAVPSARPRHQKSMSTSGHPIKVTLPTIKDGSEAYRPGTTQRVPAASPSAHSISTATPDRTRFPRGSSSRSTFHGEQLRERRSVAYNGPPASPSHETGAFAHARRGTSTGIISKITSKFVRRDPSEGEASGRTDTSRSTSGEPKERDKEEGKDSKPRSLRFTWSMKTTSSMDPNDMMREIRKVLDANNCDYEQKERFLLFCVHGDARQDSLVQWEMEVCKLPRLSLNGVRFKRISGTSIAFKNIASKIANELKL
Fibroblast growth factor receptor 2 (Homo sapiens), P21802 [N549H], sequence (P21802 whole entry N549H): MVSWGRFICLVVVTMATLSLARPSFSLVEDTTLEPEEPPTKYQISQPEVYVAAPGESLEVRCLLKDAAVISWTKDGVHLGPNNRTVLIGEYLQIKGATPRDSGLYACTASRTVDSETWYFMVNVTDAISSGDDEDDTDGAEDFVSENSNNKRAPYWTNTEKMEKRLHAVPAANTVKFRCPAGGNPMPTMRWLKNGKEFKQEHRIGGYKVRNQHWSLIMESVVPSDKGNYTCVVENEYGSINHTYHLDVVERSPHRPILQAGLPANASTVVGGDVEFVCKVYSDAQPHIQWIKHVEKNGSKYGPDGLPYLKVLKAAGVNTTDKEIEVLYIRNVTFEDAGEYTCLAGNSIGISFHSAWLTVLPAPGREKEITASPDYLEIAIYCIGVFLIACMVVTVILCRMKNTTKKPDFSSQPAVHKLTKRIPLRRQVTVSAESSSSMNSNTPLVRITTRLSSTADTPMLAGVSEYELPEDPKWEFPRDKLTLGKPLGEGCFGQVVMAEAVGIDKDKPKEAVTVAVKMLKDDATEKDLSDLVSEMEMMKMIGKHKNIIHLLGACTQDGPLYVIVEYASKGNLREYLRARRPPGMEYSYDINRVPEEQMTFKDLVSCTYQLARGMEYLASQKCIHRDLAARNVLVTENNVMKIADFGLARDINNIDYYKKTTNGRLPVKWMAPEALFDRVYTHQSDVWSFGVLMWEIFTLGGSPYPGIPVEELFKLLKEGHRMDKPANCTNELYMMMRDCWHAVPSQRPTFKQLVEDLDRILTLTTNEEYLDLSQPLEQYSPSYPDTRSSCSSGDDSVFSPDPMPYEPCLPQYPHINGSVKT

inhibition [1] [%] | inhibition [2] [%] | inhibition [3] [%] | inhibition [4] [%] | inhibition [5] [%] | inhibition [6] [%] | inhibition (Homo sapiens [7]) [%] | inhibition (Homo sapiens [8]) [%] | inhibition [9] [%] | inhibition [10] [%] | inhibition [11] [%] | inhibition (Homo sapiens [12]) [%] | inhibition [13] [%] | inhibition (Homo sapiens [14]) [%] | inhibition [15] [%] | inhibition [16] [%] | inhibition [17] [%] | inhibition [18] [%] | inhibition [19] [%] | inhibition [20] [%] | SMILES | other results
22 | 2 | 10 | 8 | 5 | 8 | 98 | 7 | 76 | 64 | 32 | 99 | 66 | 20 | 60 | 18 | 59 | 21 | 15 | 99 | c1ccc(CC2CCNC3(CCN(c4ncnc5[nH]cnc45)CC3)C2)cc1 (racemic) | inhibition [21]: 98%; inhibition [22]: 20%
20 | 12 | 25 | 24 | 5 | 4 | 99 | 8 | 65 | 41 | 25 | 99 | 64 | 17 | 36 | 15 | 47 | 4 | 42 | 89 | c1ccc(C2CCNC3(CCN(c4ncnc5[nH]cnc45)CC3)C2)cc1 (racemic) | inhibition [21]: 99%; inhibition [22]: 29%
15 | 10 | 28 | 0 | 5 | 3 | 86 | 13 | 38 | 15 | 7 | 86 | 73 | 13 | 13 | 20 | 17 | 13 | 28 | 0 | c1ccc(CC2CCC3(CCN(c4ncnc5[nH]cnc45)CC3)NC2)cc1 (racemic) | inhibition [21]: 78%; inhibition [22]: 28%
